In paper PMC5850608 (Molecular Biology and Evolution, 2017):
“Also recorded” adds a separate entry of the source.

How the values were obtained:
[1] = biological target: T1, EsemOR3 (Eriocrania semipurpurella, UniProt A0A2H4NT95); test: Fluorescent calcium assay, HEK293 cells expressing EsemOrco and EsemOR3; type: cell-based; conditions: for Response of EsemOR3-expressing cells in screening: compounds screened at 30 µM
T1 sequence (A0A2H4NT95 1-441): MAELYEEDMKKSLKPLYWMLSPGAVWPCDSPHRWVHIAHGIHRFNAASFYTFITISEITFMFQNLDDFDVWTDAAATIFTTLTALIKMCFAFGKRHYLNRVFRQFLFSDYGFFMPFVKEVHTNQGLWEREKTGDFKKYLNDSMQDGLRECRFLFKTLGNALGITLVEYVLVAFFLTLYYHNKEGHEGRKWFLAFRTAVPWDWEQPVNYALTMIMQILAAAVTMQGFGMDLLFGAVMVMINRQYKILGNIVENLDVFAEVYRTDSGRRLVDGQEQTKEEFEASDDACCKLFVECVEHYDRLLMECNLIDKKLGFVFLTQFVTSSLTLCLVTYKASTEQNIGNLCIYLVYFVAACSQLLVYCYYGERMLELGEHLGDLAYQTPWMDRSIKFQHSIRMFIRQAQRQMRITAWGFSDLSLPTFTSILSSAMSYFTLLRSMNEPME
T1 sequence (A0A2H4NT96 1-482 partner): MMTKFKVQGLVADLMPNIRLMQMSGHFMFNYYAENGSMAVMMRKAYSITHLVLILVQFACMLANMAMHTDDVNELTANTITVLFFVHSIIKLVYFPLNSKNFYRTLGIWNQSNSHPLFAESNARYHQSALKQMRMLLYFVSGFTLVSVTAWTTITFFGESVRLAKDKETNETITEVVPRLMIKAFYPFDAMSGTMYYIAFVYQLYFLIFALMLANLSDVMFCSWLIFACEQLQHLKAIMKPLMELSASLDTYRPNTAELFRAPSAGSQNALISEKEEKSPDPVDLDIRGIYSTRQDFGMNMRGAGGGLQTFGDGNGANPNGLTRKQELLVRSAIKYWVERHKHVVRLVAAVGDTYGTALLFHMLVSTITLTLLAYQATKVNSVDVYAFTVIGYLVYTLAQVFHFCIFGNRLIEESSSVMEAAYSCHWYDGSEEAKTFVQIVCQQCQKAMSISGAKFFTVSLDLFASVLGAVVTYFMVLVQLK
Outline: (§1)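 Inducible TREx HEK293 cells stably carry Myc-tagged Orco plus V5-tagged receptor; non-induced wells serve as control. Cells loaded 30 min RT with 1 µM Fluo4-AM, 0.2% pluronic, in DPBS (Ca2+, Mg2+, 1 mM probenecid, pH 7.1); fluorescence read 1 min after ligand. Screen at 30 µM; dose–response from 150 µM, 1/2 dilutions; Orco agonist 50 µM; 0.5% DMSO vehicle. Triplicate wells, three experiments; EC50 (95% CI) by nonlinear fit.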

[2] = biological target: T2, EsemOR5 (Eriocrania semipurpurella, UniProt A0A2H4NTA6); test: Fluorescent calcium assay, HEK293 cells expressing EsemOrco and EsemOR5; type: cell-based; conditions: for Response of EsemOR5-expressing cells in screening: compounds screened at 30 µM
T2 sequence (A0A2H4NTA6 1-419): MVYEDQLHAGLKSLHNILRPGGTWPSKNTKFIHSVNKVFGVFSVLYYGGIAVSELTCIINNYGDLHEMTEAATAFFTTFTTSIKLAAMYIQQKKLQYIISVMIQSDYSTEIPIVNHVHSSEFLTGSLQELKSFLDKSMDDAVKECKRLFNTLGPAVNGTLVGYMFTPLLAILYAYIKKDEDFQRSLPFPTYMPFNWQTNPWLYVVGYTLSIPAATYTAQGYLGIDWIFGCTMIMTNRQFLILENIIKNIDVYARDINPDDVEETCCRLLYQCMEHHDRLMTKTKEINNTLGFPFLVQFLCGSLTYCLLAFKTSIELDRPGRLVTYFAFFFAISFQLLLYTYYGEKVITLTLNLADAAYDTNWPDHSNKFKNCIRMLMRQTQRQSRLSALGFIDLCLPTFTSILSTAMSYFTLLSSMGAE
T2 sequence (A0A2H4NT96 1-482 partner): T1 sequence (A0A2H4NT96 1-482 partner)
Outline: as §1

[3] = test system: E. semipurpurella males; conditions: cited from earlier work; for Attraction of E. semipurpurella: sex pheromone components, males but not females, ref Larsson etal. 2002; for Effect on male sex pheromone attraction: ref Kozlov etal. 1996
[4] = test system: E. sangii; conditions: ref Kozlov etal. 1996; cited from earlier work
[5] = biological target: T3, EsemOR1 (Eriocrania semipurpurella, UniProt A0A2H4NTA3); test: Fluorescent calcium assay, HEK293 cells expressing EsemOrco and EsemOR1; type: cell-based
T3 sequence (A0A2H4NTA3 1-412): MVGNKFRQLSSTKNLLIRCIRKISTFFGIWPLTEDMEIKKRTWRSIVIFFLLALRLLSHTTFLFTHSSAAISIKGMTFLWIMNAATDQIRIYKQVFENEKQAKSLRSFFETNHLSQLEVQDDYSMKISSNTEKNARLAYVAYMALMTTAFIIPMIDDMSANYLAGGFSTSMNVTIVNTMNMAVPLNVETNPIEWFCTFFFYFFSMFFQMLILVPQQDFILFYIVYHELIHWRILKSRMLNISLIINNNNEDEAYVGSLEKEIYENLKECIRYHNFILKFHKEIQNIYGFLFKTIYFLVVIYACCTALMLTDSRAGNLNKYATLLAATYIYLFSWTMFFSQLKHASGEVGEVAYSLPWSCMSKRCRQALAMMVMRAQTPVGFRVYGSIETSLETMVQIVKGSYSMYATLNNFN
T3 sequence (A0A2H4NT96 1-482 partner): T1 sequence (A0A2H4NT96 1-482 partner)
Outline: as §1

[6] = test system: EsemOR4; test: Fluorescent calcium assay, HEK293 cells expressing EsemOrco and EsemOR4; type: cell-based, Eriocrania semipurpurella; conditions: EsemOrco + EsemOR4 cell line, 50 μM, induced cells
Outline: as §1

[7] = test system: EsemOR6; test: Fluorescent calcium assay, HEK293 cells expressing EsemOrco and EsemOR6; type: cell-based, Eriocrania semipurpurella; conditions: EsemOrco + EsemOR6 cell line, 50 μM, induced cells
Outline: as §1

SMILES | Response of EsemOR3-expressing cells in screening ([1]; induced cells) | Response of EsemOR5-expressing cells in screening ([2]; induced cells) | also measured
CCCCCCCCC(C)O (stereo not shown) [2-Decanol] | responded to a lesser extent |  | 
CCCCCCC(C)O (stereo not shown) [2-Octanol] | responded to a lesser extent | responded | 
CCCCCCC(C)=O [2-Octanone] | responded to a lesser extent | responded | 
CCCCCC(O)CC (stereo not shown) [3-Octanol] | responded to a lesser extent |  | 
CC/C=C\CCC[C@@H](C)O [(2R, 6Z)-6-nonen-2-ol, (2R,6Z)-6-Nonen-2-ol] | less so | Weaker responses | Attraction of E. semipurpurella [3]: attractive to males
CC/C=C\CCC[C@H](C)O [(2S,6Z)-6-Nonen-2-ol] | responded most strongly |  | EC50 [1]: 560 nM; Response of EsemOR5-expressing cells in screening ([2]; induced cells, listed as (2 S, 6Z)-6-nonen-2-ol): activated the OR; Attraction of E. semipurpurella [3]: attractive to males
CCC/C=C/COC(C)=O [(E)-2-Hexenyl acetate] |  | responded | 
CC(C)=CCC[C@@H](C)O [(R)-6-methyl-5-hepten-2-ol, (R)-6-Methyl-5-hepten-2-ol] | responded to a lesser extent |  | 
CCCCC[C@H](C)O [(S)-Heptan-2-ol] | less so; also recorded: responded to some extent |  | 
CCCCCCC[C@H](C)O [(S)-Nonan-2-ol] | less so | Weaker responses | 
CC/C=C\CCOC(C)=O [(Z)-3-Hexenyl acetate] | responded to a lesser extent | responded | 
CC/C=C\CCCC(C)=O [(Z)-6-Nonen-2-one] | less so; also recorded: responded to some extent | responded most strongly | EC50 [2]: 430 nM; Effect on male sex pheromone attraction ([3]; E. semipurpurella): antagonize male sex pheromone attraction; Behavioural effect in E. sangii [4]: antagonist
CCCCCCOC(C)=O [Hexyl acetate] |  | responded | 
CCCCCCCC(C)=O [Nonan-2-one] | less so; also recorded: more weakly | Weaker responses | Effect on pheromone attraction ([3]; E. semipurpurella, low concentration, ref Larsson etal. (2002)): increases pheromone attraction; Effect on male sex pheromone attraction ([3]; E. semipurpurella): antagonize male sex pheromone attraction
CCc1ccc(NC(=O)CSc2nnc(-c3cccnc3)n2CC)cc1 [VUAA1] |  |  | Response to Orco agonist (positive control) ([5]; EsemOrco + EsemOR1 cell line, 50 μM, induced cells): elicited responses in induced cells; Response to Orco agonist (positive control) [6]: elicited responses in induced cells; Response to Orco agonist (positive control) ([1]; EsemOrco + EsemOR3 cell line, 50 μM, induced cells): elicited responses in induced cells; Response to Orco agonist (positive control) ([2]; EsemOrco + EsemOR5 cell line, 50 μM, induced cells): elicited responses in induced cells; Response to Orco agonist (positive control) [7]: elicited responses in induced cells
C=C1CC/C=C(\C)CC[C@@H]2[C@@H]1CC2(C)C [β-caryophyllene, β-Caryophyllene] |  |  | EC50 [5]: 2430 nM; Response of EsemOR1-expressing cells in screening ([5]; induced cells, compounds screened at 30 µM): responded
